Calls of active or inactive are those of the source.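 The calls were made as follows, unless noted: active = GFP response above 150% of the DMSO level; inconclusive = fewer than 70 events counted for a yeast strain; inactive = the rest.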
Columns and labels:
[1] = hit retest on RPL19A-GFP reporter strain – cell-based, S. cerevisiae, flow cytometry, cherry picks, mother/daughter gates, confirmation (AID 2270;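 active = GFP response below 50% of the DMSO control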); conditions: 3 h, at 10 µM, stronger effect = lower value, 100 = same GFP as DMSO wells
[2] = yeast TOR pathway reporter LAP4-GFP change – cell-based, cherry picks, flow cytometry, mother/daughter gates, confirmation (AID 2271;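 active = GFP response above 150% of the DMSO control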;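 also: ratio of sample to DMSO plate mean so 100% equals DMSO level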); conditions: S. cerevisiae LAP4-GFP strain, 3 h, at 10 µM, stronger effect = higher value, 100 means same as DMSO control
Method in brief: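 System: GFP-fusion yeast strain | Input: Yeast cells seeded at OD600 of 0.2 | Technique: HT flow cytometry, GFP fluorescence channel | Read-out: % GFP response vs DMSO | Dosing: Single test-compound dose, 10 µM final | Controls: Positive rapamycin (400 ng/mL), negative DMSO | Times: 3 h treatment at 30 °C with rotation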

[3] = TOR pathway reporter MEP2-GFP, retest of hits – S. cerevisiae, flow cytometry GFP, cherry picks, confirmation (AID 2272;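 active = GFP response above 150% of the DMSO control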;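 also: ratio of well signal to plate DMSO mean so 100% equals DMSO level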); conditions: S. cerevisiae MEP2-GFP strain, 3 h, at 10 µM, stronger effect = higher value
[4] = yeast AGP1-GFP fluorescence change, single-dose – cell-based, flow cytometry, S. cerevisiae, cherry picks, confirmation (AID 2273);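 also: median GFP channel fluorescence over the whole cell population gate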; conditions: S. cerevisiae AGP1-GFP strain, 3 h, at 10 µM
[5] = TOR pathway CIT2 reporter hit retest – S. cerevisiae, GFP fusion, cherry picks, mother/daughter gates, confirmation (AID 2274); conditions: S. cerevisiae CIT2-GFP strain, flow cytometry, 3 h, at 10 µM, stronger effect = higher value
[6] = measured here: daughter cell gate
[7] = measured here: mother cell gate
[8] = measured here: daughter cell gate response
[9] = measured here: mother cell gate response

| Compound | GFP response vs DMSO [1] | GFP response vs DMSO [1, 6] [%] | GFP response vs DMSO [1, 7] [%] | GFP response relative to DMSO [2] | GFP response relative to DMSO [2, 8] [%] | GFP response relative to DMSO [2, 9] [%] | GFP response vs DMSO [3] | GFP response, % of DMSO [4] | GFP response, % of DMSO [5] | GFP response, % of DMSO [5, 6] [%] | GFP response, % of DMSO [5, 7] [%] |
| --- | --- | --- | --- | --- | --- | --- | --- | --- | --- | --- | --- |
| CC(NC(=O)C1CCC(CNS(=O)(=O)c2ccccc2)CC1)c1ccccc1 (configuration not stated) | 101% (inactive) | 102 | 101 | 100% (inactive) | 102 | 99.5 | 104% (inactive) | 107% (inactive) | 99.3% (inactive) | 100 | 96.8 |
| Cc1cc(N)n2ncc(-c3ccccc3)c2n1 | 95.6% (inactive) | 95.1 | 94 | 106% (inactive) | 102 | 106 | 105% (inactive) | 89.4% (inactive) | 101% (inactive) | 101 | 98.5 |
| CN1CCN(/N=C/c2c3ccccc3c(Cl)c3ccccc23)CC1 | 94.9% (inactive) | 95 | 94 | 105% (inactive) | 101 | 101 | 105% (inactive) | 99.8% (inactive) | 101% (inactive) | 102 | 95.7 |
| CSc1nc(N2CCN(c3ccccc3Cl)CC2)c2ccccc2n1 | 96.2% (inactive) | 96.7 | 95.2 | 98.9% (inactive) | 101 | 98.4 | 110% (inactive) | 102% (inactive) | 97.2% (inactive) | 97.6 | 97.1 |
| CNC(=O)/C(C#N)=C/c1c(N2CCCCCC2)nc2ccccn2c1=O | 98.7% (inactive) | 100 | 98.2 | 104% (inactive) | 104 | 106 | 112% (inactive) | 98.6% (inactive) | 108% (inactive) | 110 | 108 |
| Cc1ccc(-c2csc(NC(=O)c3ccno3)n2)cc1 | 99% (inactive) | 98.4 | 96.5 | 103% (inactive) | 99.1 | 106 | 99% (inactive) | 95.1% (inactive) | 100% (inactive) | 99.2 | 99.3 |
| COc1ccc(/C=N/Nc2nc(-c3cccnc3)nc3ccccc23)c(OC)c1 | 98% (inactive) | 97.6 | 98.2 | 96.7% (inactive) | 94.4 | 98.3 | 111% (inactive) | 96.8% (inactive) | 108% (inactive) | 112 | 107 |
| O=C(N/N=C/c1ccccc1Cl)c1ccc(F)cc1 | 98.2% (inactive) | 98.1 | 97.2 | 111% (inactive) | 104 | 112 | 96.8% (inactive) | 102% (inactive) | 105% (inactive) | 103 | 103 |
| CCOc1ccc(S(=O)(=O)N2CCc3ccccc3C2)cc1 | 99.7% (inactive) | 97.8 | 100 | 101% (inactive) | 95 | 102 | 97.5% (inactive) | 96.2% (inactive) | 92.1% (inactive) | 92.7 | 91 |
| O=C(O)c1ccc2c3c(ncnc13)-c1ccccc1C2=O | 113% (inactive) | 95.3 | 107 | 135% (inactive) | 130 | 134 | 135% (inactive) | 105% (inactive) | 123% (inactive) | 105 | 117 |
| CCC(=O)N/C(N)=N/c1nc2ccccc2o1 | 83.5% (inactive) | 85.1 | 84.8 | 110% (inactive) | 106 | 112 | 109% (inactive) | 96.2% (inactive) | 98.3% (inactive) | 97.2 | 99.7 |
| O=[N+]([O-])c1ccc(S(=O)(=O)c2cccc(C(F)(F)F)c2)nc1 | 81.9% (inactive) | 92.5 | 75 | 240% (active) | 180 | 221 | 157% (inactive) | 122% (inactive) | 128% (inactive) | 149 | 110 |
| O=C1C=CC(=O)N1c1ccc(O)cc1 | 96.6% (inactive) | 96.9 | 85.9 | 196% (active) | 192 | 192 | 100% (inactive) | 90% (inactive) | 96.9% (inactive) | 116 | 84.3 |
| CCn1c(=O)c(C(=O)NCc2ccc(OC)cc2)c(O)c2ccccc21 | 98.5% (inactive) | 99.5 | 98.4 | 97.7% (inactive) | 102 | 97.4 | 106% (inactive) | 100% (inactive) | 101% (inactive) | 101 | 100 |
| O=C(COC(=O)/C=C/c1cccs1)Nc1nc(-c2ccccc2)cs1 | 101% (inactive) | 99.9 | 99.7 | 102% (inactive) | 101 | 101 | 105% (inactive) | 93.3% (inactive) | 99.7% (inactive) | 99.1 | 98.5 |
| COc1ccc2c(/C=C/c3cc[n+](C)cc3)c[nH]c2c1 | 102% (inactive) | 106 | 101 | 144% (inactive) | 152 | 143 | 199% (active) | 100% (inactive) | 161% (active) | 169 | 157 |
| CCOC(=O)c1ccc(NC(=O)CCc2nc(-c3ccc(C)cc3)no2)cc1 | 101% (inactive) | 102 | 100 | 98.2% (inactive) | 99.1 | 98.4 | 107% (inactive) | 100% (inactive) | 91.5% (inactive) | 90.2 | 93.2 |

From PubChem BioAssay
